Source: ChEMBL document CHEMBL5620402, “Development of submicromolar 17β-HSD10 inhibitors and their in vitro and in vivo evaluation” (Eur J Med Chem, 2023)
Blank lines part the entries; values can stand above or below the molecule they belong to. Calls of active or inactive are those of the source. The rule behind the calls is not given here.

Columns and labels:
SH-SY5Y [1] = test: Reduction in glutathione level in human SH-SY5Y cells at 100 uM measured after 4 hrs by monochlorobimane assay; assay type: functional, cell-based
Procedure, shortened: (§1)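 SH-SY5Y cells (passages 14–18) in DMEM/F12 with 15% FBS were exposed to compound (0.1–100 μM) for 4 or 24 h. Monochlorobimane was then added to a final 40 μmol/L, and fluorescence (394/490 nm) was followed for 10 min. GSH is the slope as % of control, mean ± SD, triplicate of ≥3 experiments.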

SH-SY5Y [2] = test: Reduction in glutathione level in human SH-SY5Y cells at 100 uM measured after 24 hrs by monochlorobimane assay; assay type: functional, cell-based; procedure, shortened: as §1
SH-SY5Y [3] = test: Reduction in dehydrogenase activity in human SH-SY5Y cells at 100 uM measured after 4 to 24 hrs by […] assay; assay type: functional, cell-based; settings: time 4-24 hrs
Procedure, shortened: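 SH-SY5Y cells (passages 14–18) in DMEM/F12 with 15% FBS were exposed to compound (0.1–100 μM) for 4 and 24 h. WST-1 reagent was added and the absorbance change at 440 nm was read over 0–1 h. Results are % of control cells, mean ± SD, triplicate of ≥3 experiments.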

[4] = Cmax in male albino Wistar rat plasma at 0.013 mg/kg, iv measured upto 1440 mins by HPLC-MS analysis; assay type: ADME, organism-based
Procedure, shortened: (§2)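 Single tail-vein injection into male wild-type rats, 0.1 mL per 100 g body weight. Solutions were 20 or 25 μM in saline with 3% DMSO, giving 0.013 or 0.018 mg/kg. Rats were exsanguinated at 5–1440 min (9 time-points, 3 per point). Plasma and brain levels were measured by HPLC-MS. Parameters came from non-compartmental analysis; values are mean ± SE of three.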

[5] = Tmax in male albino Wistar rat plasma at 0.013 mg/kg, iv measured upto 1440 mins by HPLC-MS analysis; assay type: ADME, organism-based; procedure, shortened: as §2
[6] = AUC (0 to 1440 mins) in male albino Wistar rat plasma at 0.013 mg/kg, iv measured upto 1440 mins by HPLC-MS analysis; assay type: ADME, organism-based; settings: in vivo, 24 h; procedure, shortened: as §2
[7] = Half life in male albino Wistar rat plasma at 0.013 mg/kg, iv measured upto 1440 mins by HPLC-MS analysis; assay type: ADME, organism-based; procedure, shortened: as §2
[8] = MRT in male albino Wistar rat plasma at 0.013 mg/kg, iv measured upto 1440 mins by HPLC-MS analysis; assay type: ADME, organism-based; procedure, shortened: as §2
[9] = Apparent volume of distribution in male albino Wistar rat plasma at 0.013 mg/kg, iv measured upto 1440 mins by HPLC-MS analysis; assay type: ADME, organism-based; settings: read-out: Vz; procedure, shortened: as §2
[10] = Cmax in male albino Wistar rat brain at 0.013 mg/kg, iv measured upto 1440 mins by HPLC-MS analysis; assay type: ADME, organism-based; procedure, shortened: as §2
[11] = Tmax in male albino Wistar rat brain at 0.013 mg/kg, iv measured upto 1440 mins by HPLC-MS analysis; assay type: ADME, organism-based; procedure, shortened: as §2
[12] = AUC (0 to 1440 mins) in male albino Wistar rat brain at 0.013 mg/kg, iv measured upto 1440 mins by HPLC-MS analysis; assay type: ADME, organism-based; settings: in vivo, 24 h; procedure, shortened: as §2
[13] = Permeability coefficient in male albino Wistar rat assessed as ratio of brain AUC to plasma AUC at 0.013 mg/kg, iv measured upto 1440 mins by HPLC-MS analysis; assay type: ADME, organism-based; procedure, shortened: as §2
[14] = Tmax in male albino Wistar rat plasma at 60 mg/kg, po measured upto 1440 mins by HPLC-MS analysis; assay type: ADME, organism-based
Procedure, shortened: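 Single oral gavage of a 16 mM solution (blunt needle via oesophagus into stomach) to male wild-type rats, in 10% NMP, 25% Kolliphor EL and 65% saline. Three animals were killed at each of 15 time points from 5 to 1440 min and exsanguinated. Plasma levels were measured by HPLC-MS. Non-compartmental analysis gave mean ± SE of three.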

[15] = Cmax in male albino Wistar rat brain at 60 mg/kg, po measured upto 1440 mins by HPLC-MS analysis; assay type: ADME, organism-based
Procedure, shortened: (§3)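 Oral gavage via blunt needle into the stomach of male wild-type rats. Dose was 60 mg/kg from a 16 mM solution in 10% NMP, 25% Kolliphor EL and 65% saline. Rats were sacrificed at 15 time-points from 5 to 1440 min, 3 per point. Plasma and brain were analysed by HPLC-MS with non-compartmental analysis; values are mean ± SE of three.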

[16] = AUC (0 to 1440 mins) in male albino Wistar rat brain at 60 mg/kg, po measured upto 1440 mins by HPLC-MS analysis; assay type: ADME, organism-based; settings: in vivo, 24 h; procedure, shortened: as §3
[17] = Cmax in male albino Wistar rat plasma at 0.018 mg/kg, iv measured upto 1440 mins by HPLC-MS analysis; assay type: ADME, organism-based; procedure, shortened: as §2
[18] = Tmax in male albino Wistar rat plasma at 0.018 mg/kg, iv measured upto 1440 mins by HPLC-MS analysis; assay type: ADME, organism-based
Procedure, shortened: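 Single tail-vein injection in male wild-type rats of a 25 μM dosing solution in saline with 3% DMSO, given at 0.1 mL per 100 g body weight. Three animals were killed at each of 5, 15, 30, 60, 90, 180, 240, 360 and 1440 min and exsanguinated. Plasma levels were measured by HPLC-MS. Parameters came from non-compartmental analysis, reported as mean ± SE of three.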

[19] = AUC (0 to 1440 mins) in male albino Wistar rat plasma at 0.018 mg/kg, iv measured upto 1440 mins by HPLC-MS analysis; assay type: ADME, organism-based; settings: in vivo, 24 h; procedure, shortened: as §2
[20] = Half life in male albino Wistar rat plasma at 0.018 mg/kg, iv measured upto 1440 mins by HPLC-MS analysis; assay type: ADME, organism-based; procedure, shortened: as §2
[21] = MRT in male albino Wistar rat plasma at 0.018 mg/kg, iv measured upto 1440 mins by HPLC-MS analysis; assay type: ADME, organism-based; procedure, shortened: as §2
[22] = Apparent volume of distribution in male albino Wistar rat plasma at 0.018 mg/kg, iv measured upto 1440 mins by HPLC-MS analysis; assay type: ADME, organism-based; settings: read-out: Vz; procedure, shortened: as §2
[23] = Tmax in male albino Wistar rat brain at 0.018 mg/kg, iv measured upto 1440 mins by HPLC-MS analysis; assay type: ADME, organism-based; procedure, shortened: as §2
[24] = AUC (0 to 1440 mins) in male albino Wistar rat brain at 0.018 mg/kg, iv measured upto 1440 mins by HPLC-MS analysis; assay type: ADME, organism-based; settings: in vivo, 24 h; procedure, shortened: as §2
[25] = Permeability coefficient in male albino Wistar rat assessed as ratio of brain AUC to plasma AUC at 0.018 mg/kg, iv measured upto 1440 mins by HPLC-MS analysis; assay type: ADME, organism-based; procedure, shortened: as §2

Cmax [4]: 0.389 nM | Tmax [5]: 5 min | AUC [6]: 5832 pmol·min | half-life [7]: 15.8 min | MRT [8]: 24.5 min | Vd [9]: 147 L/kg | Cmax [10]: 0.0126 nM | Tmax [11]: 956 min | AUC [12]: 3299 pmol·min | Kp at 24 h [13]: 0.566 | Tmax [14]: 35 min | Cmax [15]: 0.206 nM | AUC [16]: 15749 pmol·min
Compound: CC(=O)Nc1ccc2nc(NC(=O)Nc3ccc(O)c(Cl)c3)sc2c1
inhibition (SH-SY5Y [1]): Active | inhibition (SH-SY5Y [2]): inactive | inhibition (SH-SY5Y [3]): Active

Tmax [14]: 25 min | Cmax [15]: 0.154 nM | AUC [16]: 20135 pmol·min | Cmax [17]: 1.54 nM | Tmax [18]: 5 min | AUC [19]: 18961 pmol·min | half-life [20]: 29.4 min | MRT [21]: 15.7 min | Vd [22]: 135 L/kg | Tmax [23]: 90 min | AUC [24]: 34 pmol·min | Kp at 24 h [25]: 0.002
Compound: O=C(Nc1ccc(O)c(Cl)c1)Nc1nc2ccc(C(=O)O)cc2s1
